Experimental findings from ChEMBL document CHEMBL5346886 (Eur J Med Chem, 2023) are described below.

The nature of series [1]: Drug distribution in BALB/c mouse liver assessed as hydrolyzed GS-441524 metabolite at 200 mg/kg, po administered as single dose and measured after 1 hrs by LC-MS/MS analysis. The format is ADME, organism-based. As to conditions: in vivo.
Series [2] in a line: Drug distribution in BALB/c mouse plasma assessed as hydrolyzed ibuprofen metabolite at 200 mg/kg, po administered as single dose and measured after 1 hrs by LC-MS/MS analysis. The class given is ADME, organism-based. The note with it: in vivo.
Series [3] can be described thus: Toxicity in BALB/c mouse infected with murine hepatitis virus-A59 assessed as effect on survival at 50 to 200 mg/kg, po administered once daily one hour post infection and measured after 23 days. As to conditions: in vivo, 552 h.
Series [4] concerns Murine hepatitis virus. In words: Antiviral activity against murine hepatitis virus-A59 infected in BALB/c mouse assessed as remission of fulminant hepatitis in liver at 200 mg/kg, po administered once daily one hour post infection and measured after 3 days by H&E staining based analysis. The format is functional, organism-based. As to conditions: time 3.0 day. The procedure, abridged: (§1)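 In male BALB/c mice (3–4 weeks), MHV-A59 was given intranasally (30 μL, TCID50 = 10−7.125/100 μL). Oral dosing once daily in a Cremophor EL/PBS/DMSO vehicle began at 1 hpi and lasted four days. At 3 dpi, lungs and livers from 4 mice per group were fixed in zinc formalin and paraffin-embedded. Sections of about 4 μm were stained with H&E and examined at 200× and 400×.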

The test system of series [5] is Murine hepatitis virus. Kind of series: Antiviral activity against murine hepatitis virus-A59 infected in BALB/c mouse assessed as reduction in IFN-gamma production in lungs at 200 mg/kg, po administered once daily one hour post infection and measured after 3 days by ELISA analysis. The format is functional, organism-based. The note with it: time 3.0 day. The method in brief:
(§2)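 MHV-A59 was inoculated intranasally into male BALB/c mice (30 μL, TCID50 = 10−7.125/100 μL), with oral dosing once daily from 1 hpi for four days. At 3 dpi, 0.1 g lung or liver from 4 mice per group was homogenized in 0.9 mL water at 4 °C and centrifuged. Supernatant IFN-β was read by ELISA; TNF-α, IFN-γ, IL-1β, IL-6 and CXCL10 by multi-analyte kit, with OD 450 nm against standards.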

Series [6] is described as follows: Drug distribution in BALB/c mouse lung assessed as hydrolyzed ibuprofen metabolite at 200 mg/kg, po administered as single dose and measured after 1 hrs by LC-MS/MS analysis. The format is ADME, organism-based. As to conditions: in vivo.
For series [7], the system named is Murine hepatitis virus. In words: Antiviral activity against murine hepatitis virus-A59 infected in BALB/c mouse assessed as reduction in IL-1beta production in liver at 10 to 100 mg/kg, po administered once daily one hour post infection and measured after 3 days by ELISA analysis. The class given is functional, organism-based. The note with it: dose 10-100 mg/kg, time 3.0 day. The method in brief: as §2

The test system of series [8] is Murine hepatitis virus. Kind of series: Antiviral activity against Murine hepatitis virus-A59 infected in mouse L929 cells assessed as reduction in viral copy pre-infected with cell for 1 hrs followed by compound addition and measured after 48 hrs by RT-qPCR analysis. The class given is functional, organism-based. The note with it: Murine coronavirus. The procedure, abridged:
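L929 cells in DMEM with 10% FBS were washed serum-free at 80% confluence and infected with MHV-A59 at MOI 0.01 for 1 h at 37 °C. Compounds were added at 0.1–100 μmol/L, with DMSO as blank control. After 48 h at 37 °C, the viral M gene in supernatant was measured by qRT-PCR. Percent inhibition was derived from copy number and EC50 from curve fitting.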
For orientation: In qPCR the cycle at which signal appears reflects the starting amount.

Series [9] concerns Murine hepatitis virus. Kind of series: Potency index, ratio of GS-441524 EC50 to test compound EC50 for antiviral activity against Murine hepatitis virus-A59 infected in mouse L929 cells assessed as reduction in viral copy pre-infected with cell for 1 hrs followed by compound addition and measured after 48 hrs by RT-qPCR analysis. The format is functional.
A short description of series [10]: Drug distribution in BALB/c mouse lung assessed as hydrolyzed GS-441524 metabolite at 200 mg/kg, po administered as single dose and measured after 1 hrs by LC-MS/MS analysis. The format is ADME, organism-based. The note with it: in vivo.
A short description of series [11]: Drug metabolism in Sprague-Dawley rat assessed as hydrolysis-mediated GS-441524 metabolite formation at 25 mg/kg, po administered as single dose and measured after 24 hrs by LC-MS/MS analysis. The format is ADME, organism-based. As to conditions: in vivo. The procedure, abridged: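 Male SD rats (n = 3), fasted 12 h, dosed intragastrically; jugular vein blood into EDTA-K2 tubes at 0.25, 0.5, 1, 2, 3, 4, 6, 8 and 24 h; plasma protein-precipitated with acetonitrile, filtered, analytes measured by LC/MS/MS; noncompartmental PK analysis; mean ± SD.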

Series [12] is described as follows: Drug metabolism in Sprague-Dawley rat assessed as hydrolysis-mediated GS-441524 metabolite formation at 5 mg/kg, iv administered as single dose and measured after 24 hrs by LC-MS/MS analysis. The note with it: in vivo. The format is ADME, organism-based.
Series [13] concerns Murine hepatitis virus. Kind of series: Antiviral activity against murine hepatitis virus-A59 infected in BALB/c mouse assessed as reduction in IFN-gamma production in liver at 10 to 100 mg/kg, po administered once daily one hour post infection and measured after 3 days by ELISA analysis. The class given is functional, organism-based. As to conditions: dose 10-100 mg/kg, time 3.0 day. The method in brief:
as §2
On the technique in general: In an ELISA, binding on a coated surface is turned into a signal by an enzyme label.

The test system of series [14] is Murine hepatitis virus. In words: Antiviral activity against murine hepatitis virus-A59 infected in BALB/c mouse assessed as alleviation of lymphocytes infiltration in lungs at 200 mg/kg, po administered once daily one hour post infection and measured after 3 days by H&E staining based analysis. The format is functional, organism-based. The note with it: time 3.0 day. The procedure, abridged:
as §1

Series [15] relates to Murine hepatitis virus. Kind of series: Antiviral activity against murine hepatitis virus-A59 infected in BALB/c mouse assessed as remission of hepatocyte necrosis at 200 mg/kg, po administered once daily one hour post infection and measured after 3 days by H&E staining based analysis. The format is functional, organism-based. The note with it: time 3.0 day. The procedure, abridged: as §1

Series [16] in a line: Drug distribution in BALB/c mouse kidney assessed as hydrolyzed ibuprofen metabolite at 200 mg/kg, po administered as single dose and measured after 1 hrs by LC-MS/MS analysis. As to conditions: in vivo. The class given is ADME, organism-based.
A short description of series [17]: Drug distribution in BALB/c mouse kidney assessed as hydrolyzed GS-441524 metabolite at 200 mg/kg, po administered as single dose and measured after 1 hrs by LC-MS/MS analysis. The class given is ADME, organism-based. The note with it: in vivo.
Series [18] is described as follows: Solubility of the compound. The class given is physicochemical.
Series [19] can be described thus: Drug distribution in BALB/c mouse liver assessed as hydrolyzed ibuprofen metabolite at 200 mg/kg, po administered as single dose and measured after 1 hrs by LC-MS/MS analysis. As to conditions: in vivo. The format is ADME, organism-based.
Series [20] concerns Murine hepatitis virus. In words: Antiviral activity against murine hepatitis virus-A59 infected in BALB/c mouse assessed as reduction in IL-6 production in lungs at 200 mg/kg, po administered once daily one hour post infection and measured after 3 days by ELISA analysis. The format is functional, organism-based. As to conditions: time 3.0 day. The procedure, abridged: as §2

A short description of series [21]: Drug distribution in BALB/c mouse plasma assessed as hydrolyzed GS-441524 metabolite at 200 mg/kg, po administered as single dose and measured after 1 hrs by LC-MS/MS analysis. The format is ADME, organism-based. The note with it: in vivo.
Series [22] concerns Murine hepatitis virus. Kind of series: Antiviral activity against murine hepatitis virus-A59 infected in BALB/c mouse assessed as reduction in IL-1beta production in lungs at 200 mg/kg, po administered once daily one hour post infection and measured after 3 days by ELISA analysis. The format is functional, organism-based. As to conditions: time 3.0 day. The procedure, abridged: as §2

In series [23] the test system is Murine hepatitis virus. In words: Antiviral activity against murine hepatitis virus-A59 infected in BALB/c mouse assessed as reduction in IL-6 production in liver at 10 to 100 mg/kg, po administered once daily one hour post infection and measured after 3 days by ELISA analysis. As to conditions: dose 10-100 mg/kg, time 3.0 day. The class given is functional, organism-based. The method in brief: as §2

pEC50: −log10 of the molar value. Values after ≈ are worked out from the molar mass of the structure shown. Active and inactive are the calls of the source. No cut-off for these calls is given here.

As usually defined, the pEC50 is the negative decadic logarithm of the EC50, by convention in mol/L. As usually defined, the solubility is the concentration that dissolves in the medium under given conditions. Read a low solubility as little dissolved substance. `CC(C)Cc1ccc(C(C)C(=O)OC[C@H]2O[C@@](C#N)(c3ccc4c(N)ncnn34)[C@H](O)[C@@H]2O)cc1` (stereo partly drawn): the Drug uptake entry in [1], in series [2], in series [6], in series [10], in series [16] and in [17] was “Active” throughout. In addition, the Drug uptake entry in [19] and in series [21] was “Active” in each case. In addition, in [3], the Activity result is on record as “Toxic”. Also, the outcome in series [4], in series [5], in series [7], in series [13], in series [14] and in series [15] was Active. Besides, the result in series [20], in series [22] and in series [23] was Active. The pEC50 in series [8] is 5.94. In addition, in series [9], the “Ratio EC50” value worked out at 8. In addition, the Drug metabolism entry in series [11] and in series [12] was “Metabolite_Detected” in each case. This compound also gave a solubility in [18] of 49.9 µM (≈ 23.9 µg/mL).
